Experimental data: ChEMBL document CHEMBL1147035, “Synthesis and in vitro evaluation of targeted tetracycline derivatives: effects on inhibition of matrix metalloproteinases” (Bioorg Med Chem, 2007)
Activity calls are given as the source filed them. The calls are words filed in the database; no cut-off is given here.

Experiments:
[1] = biological target: 72 kDa type IV collagenase (Homo sapiens, UniProt P08253); experiment: Inhibition of human MMP2
In short: (§1)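 Human pro-enzymes activated with 2 mM APMA at 37 °C (MMP-2 30 min; MMP-3, MMP-8 1 h), then preincubated 30 min at 37 °C with inhibitor diluted from 10^-3 to 10^-6 M. Substrates: Mca-RPKPYA-Nva-WMK(Dnp)-NH2 for MMP-3; Dnp-Pro-Cha-Gly-Cys(ME)-His-Ala-Lys(Nma)-NH2 for MMP-2 and MMP-8. Incubated 6 h at 37 °C; fluorescence read at ex 340/em 440 nm. Triplicates; IC50 from 3 central linear points.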

Collagenase 3 = Collagenase 3 (Homo sapiens, UniProt P45452); experiment: Inhibition of human MMP13
In short: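 Human pro-MMP-13 (2 µg/mL in developing buffer) activated with 2 mM APMA for 1 h at 37 °C, then stopped on ice. Enzyme preincubated 30 min at 37 °C with compound (serial 1/10 dilutions from DMSO stocks), then incubated 6 h at 37 °C with fluorogenic substrate Dnp-Pro-Cha-Gly-Cys(ME)-His-Ala-Lys(Nma)-NH2. Fluorescence read at ex 340/em 440 nm, in triplicate. IC50 from 3 points in the linear range of % control fluorescence.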

SW1353 = experiment: Inhibition of IL-1-beta-induced MMP13 production in human SW1353 cells at 50 uM; assay type: functional, cell-based
In short: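 SW-1353 human chondrosarcoma cells grown to confluence in Ham's F12 with 10% FBS, then serum-free medium with 0.1% BSA for 24 h. Cells pretreated 30 min with DMSO vehicle or compound (6×10^-6 to 5×10^-5 M), then stimulated with rmIL-1β 10 ng/mL for 24 h. Total secreted MMP-13 (pro plus mature) in medium measured by ELISA.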

Oryctolagus cuniculus [2] = organism: Oryctolagus cuniculus; experiment: (§2) Reduction of IL1-beta plus […]-induced proteoglycan degradation in rabbit articular cartilage at 200 uM relative to control; assay type: functional
In short: (§3)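 Rabbit articular cartilage fragments were prelabelled with 35SO4 and washed. They were then cultured 24 h with 1 ng/mL rmIL-1β, with or without compound, and moved to 5×10^-4 M APMA for another 24 h. Fragments were digested with papain, and the % radioactivity released to the medium was counted. Means ± sem, n = 8/group; ANOVA with Dunnett's test.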

Neutrophil collagenase = Neutrophil collagenase (Homo sapiens, UniProt P22894); experiment: Inhibition of human MMP8; in short: as §1
Neutrophil collagenase, sequence (P22894 whole entry): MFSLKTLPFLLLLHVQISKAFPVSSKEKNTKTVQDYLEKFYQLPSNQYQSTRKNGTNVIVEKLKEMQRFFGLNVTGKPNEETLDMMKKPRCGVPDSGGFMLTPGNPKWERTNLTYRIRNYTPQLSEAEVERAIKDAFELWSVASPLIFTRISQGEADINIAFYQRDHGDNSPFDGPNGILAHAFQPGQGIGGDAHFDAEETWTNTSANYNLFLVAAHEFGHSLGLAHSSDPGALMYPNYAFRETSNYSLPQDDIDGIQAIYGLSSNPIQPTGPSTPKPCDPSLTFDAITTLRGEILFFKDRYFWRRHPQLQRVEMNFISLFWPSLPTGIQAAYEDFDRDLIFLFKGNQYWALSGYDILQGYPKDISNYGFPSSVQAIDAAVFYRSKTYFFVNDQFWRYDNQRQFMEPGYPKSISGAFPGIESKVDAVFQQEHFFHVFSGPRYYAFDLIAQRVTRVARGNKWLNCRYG

Stromelysin-1 = Stromelysin-1 (Homo sapiens, UniProt P08254); experiment: Inhibition of human MMP3; in short: as §1
Stromelysin-1, sequence (P08254 whole entry): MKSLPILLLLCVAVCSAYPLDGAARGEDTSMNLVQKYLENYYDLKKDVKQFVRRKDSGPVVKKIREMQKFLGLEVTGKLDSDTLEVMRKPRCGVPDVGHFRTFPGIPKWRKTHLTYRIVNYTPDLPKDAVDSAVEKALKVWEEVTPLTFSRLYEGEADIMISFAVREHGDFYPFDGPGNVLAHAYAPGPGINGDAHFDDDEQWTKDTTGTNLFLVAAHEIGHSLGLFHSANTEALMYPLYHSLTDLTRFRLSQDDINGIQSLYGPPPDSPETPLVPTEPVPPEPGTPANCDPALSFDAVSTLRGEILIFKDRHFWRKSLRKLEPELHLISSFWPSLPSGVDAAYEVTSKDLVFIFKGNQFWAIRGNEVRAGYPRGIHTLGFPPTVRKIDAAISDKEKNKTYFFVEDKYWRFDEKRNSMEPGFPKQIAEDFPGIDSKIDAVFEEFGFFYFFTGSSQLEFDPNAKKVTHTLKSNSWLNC

Oryctolagus cuniculus [3] = organism: Oryctolagus cuniculus; experiment: (§4) Inhibition of IL1-beta plus […]-induced proteoglycan degradation in rabbit articular cartilage at 100 uM relative to control; assay type: functional
In short: (§5)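 Rabbit articular cartilage fragments prelabeled with 35SO4 and washed. Incubated 24 h with or without 1 ng/mL rmIL-1β, with or without compound. Fragments then moved to 5×10^-4 M APMA for 24 h and digested in papain. Radioactivity counted by liquid scintillation. Degradation = media cpm/(media + tissue cpm) ×100. Means ± sem, n = 8/group.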

[4] = Inhibition of IL-1-beta-induced collagen degradation in rabbit articular cartilage at 100 uM in presence of plasmin relative to control; assay type: functional, Oryctolagus cuniculus; set-up: scale not given: the % may be the effect or the level left
In short: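 Non-radiolabeled rabbit articular cartilage fragments cultured 48 h with or without 10 ng/mL IL-1β plus 0.1 U/mL EACA- and Lys-free plasmin, with or without compound. Media and tissue hydrolyzed in 6 M HCl at 110 °C for 12 h. Hydroxyproline measured colorimetrically; degradation = media OH-Pro/(media + tissue OH-Pro) ×100. Means ± sem, n = 8/group; ANOVA with Dunnett's test.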

[5] = as §4; assay type: functional, Oryctolagus cuniculus; set-up: scale not given: the % may be the effect or the level left; in short: as §5
[6] = as §2; assay type: functional, Oryctolagus cuniculus; set-up: scale not given: the % may be the effect or the level left; in short: as §3

72 kDa type IV collagenase, sequence (P08253 whole entry): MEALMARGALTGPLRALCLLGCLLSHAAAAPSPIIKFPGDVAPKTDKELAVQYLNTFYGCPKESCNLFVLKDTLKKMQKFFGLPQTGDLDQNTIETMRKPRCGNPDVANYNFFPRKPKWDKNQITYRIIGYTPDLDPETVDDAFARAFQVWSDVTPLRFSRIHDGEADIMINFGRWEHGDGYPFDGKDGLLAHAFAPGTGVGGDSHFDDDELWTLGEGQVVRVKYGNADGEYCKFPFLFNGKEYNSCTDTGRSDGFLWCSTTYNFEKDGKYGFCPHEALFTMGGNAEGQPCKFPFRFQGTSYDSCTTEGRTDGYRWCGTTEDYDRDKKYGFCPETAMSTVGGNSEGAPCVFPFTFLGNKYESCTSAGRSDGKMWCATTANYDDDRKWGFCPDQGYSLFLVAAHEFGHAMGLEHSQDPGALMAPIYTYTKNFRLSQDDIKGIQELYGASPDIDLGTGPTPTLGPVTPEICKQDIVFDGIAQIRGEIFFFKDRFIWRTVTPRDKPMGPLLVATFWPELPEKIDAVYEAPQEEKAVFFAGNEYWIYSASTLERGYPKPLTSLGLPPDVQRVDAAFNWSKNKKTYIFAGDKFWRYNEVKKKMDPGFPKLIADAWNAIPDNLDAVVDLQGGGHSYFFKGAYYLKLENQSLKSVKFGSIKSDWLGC

With C[C@@]1(O)c2cccc(O)c2C(=O)C2=C(O)[C@]3(O)C(=O)C(C(N)=O)=C(O)[C@@H]([N+](C)(C)C)C3CC21 (stereo partly specified) the IC50 [1] was 140 µM, the IC50 (Collagenase 3) was 120 µM and the Activity (SW1353) was “inactive”. For the same molecule, the Activity (Oryctolagus cuniculus [2]) was “inactive”, the IC50 (Neutrophil collagenase) was 110 µM and the IC50 (Stromelysin-1) was 150 µM.

For C[C@H]1c2cccc(O)c2C(=O)C2=C(O)[C@]3(O)C(=O)C(C(N)=O)=C(O)[C@@H]([N+](C)(C)C)C3[C@H](O)C21.[I-] (stereo partly specified), the IC50 [1] was 7.7 µM, the IC50 (Collagenase 3) was 4.9 µM and the Activity (SW1353) was “inactive”. The Activity (Oryctolagus cuniculus [3]) was “inactive”, the IC50 (Neutrophil collagenase) was 11 µM and the IC50 (Stromelysin-1) was 81 µM. For the same molecule, the Activity [4] was 66%.

With C[C@H]1c2cccc(O)c2C(=O)C2=C(O)[C@]3(O)C(=O)C(C(N)=O)=C(O)[C@@H](N(C)C)[C@@H]3C(O)[C@@H]21.O (single isomer, unassigned) [DOXYCYCLINE] the IC50 [1] was 24 µM, the IC50 (Collagenase 3) was 40 µM and the Activity (SW1353) was “Active”. For the same molecule, the Activity [5] was 8%, the IC50 (Neutrophil collagenase) was 31 µM and the IC50 (Stromelysin-1) was 25 µM. The Activity [4] was 89%.

For CN(C)[C@@H]1C(O)=C(C(N)=O)C(=O)[C@@]2(O)C(O)=C3C(=O)c4c(O)cccc4[C@@](C)(O)[C@H]3C[C@@H]12 [TETRACYCLINE], the IC50 [1] was 220 µM, the IC50 (Collagenase 3) was 180 µM and the Activity (SW1353) was “Active”. It also gave an Activity [6] of 29%, an IC50 (Neutrophil collagenase) of 180 µM and an IC50 (Stromelysin-1) of 140 µM.
